Results reported in ChEMBL document CHEMBL1145826, “New pyrimido[5,4-b]indoles as ligands for alpha(1)-adrenoceptor subtypes” (J Med Chem, 2003).

Experiments:
[1] = biological target: T1, Alpha-1D adrenergic receptor (Homo sapiens, UniProt P25100); assay: In vitro binding affinity at human Alpha-1D adrenergic receptor.
T1 sequence (P25100 whole entry): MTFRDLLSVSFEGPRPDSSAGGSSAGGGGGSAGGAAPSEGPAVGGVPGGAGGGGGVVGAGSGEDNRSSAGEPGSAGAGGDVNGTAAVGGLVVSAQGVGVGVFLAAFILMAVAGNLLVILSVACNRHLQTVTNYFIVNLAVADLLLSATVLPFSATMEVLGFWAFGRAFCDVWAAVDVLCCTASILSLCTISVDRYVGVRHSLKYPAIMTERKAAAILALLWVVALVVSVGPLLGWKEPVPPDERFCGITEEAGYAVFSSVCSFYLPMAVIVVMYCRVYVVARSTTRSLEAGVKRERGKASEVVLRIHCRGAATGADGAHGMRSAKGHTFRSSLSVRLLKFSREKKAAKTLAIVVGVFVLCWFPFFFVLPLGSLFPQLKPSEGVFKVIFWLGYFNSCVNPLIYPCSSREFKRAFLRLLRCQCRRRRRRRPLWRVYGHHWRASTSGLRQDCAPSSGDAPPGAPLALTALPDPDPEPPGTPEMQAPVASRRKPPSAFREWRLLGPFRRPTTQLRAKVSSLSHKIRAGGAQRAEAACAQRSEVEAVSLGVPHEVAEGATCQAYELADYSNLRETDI
Method in brief: (§1)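 Human α1A-, α1B- or α1D-AR stably expressed in HEK293 cells (calcium phosphate transfection, subclones chosen for high expression); membranes from scraped, homogenized cells spun at 30000g. Three experiments in duplicate, mean ± SE.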

[2] = biological target: T2, Alpha-1B adrenergic receptor (Homo sapiens, UniProt P35368); assay: In vitro binding affinity at human Alpha-1B adrenergic receptor.; method in brief: as §1
T2 sequence (P35368 whole entry): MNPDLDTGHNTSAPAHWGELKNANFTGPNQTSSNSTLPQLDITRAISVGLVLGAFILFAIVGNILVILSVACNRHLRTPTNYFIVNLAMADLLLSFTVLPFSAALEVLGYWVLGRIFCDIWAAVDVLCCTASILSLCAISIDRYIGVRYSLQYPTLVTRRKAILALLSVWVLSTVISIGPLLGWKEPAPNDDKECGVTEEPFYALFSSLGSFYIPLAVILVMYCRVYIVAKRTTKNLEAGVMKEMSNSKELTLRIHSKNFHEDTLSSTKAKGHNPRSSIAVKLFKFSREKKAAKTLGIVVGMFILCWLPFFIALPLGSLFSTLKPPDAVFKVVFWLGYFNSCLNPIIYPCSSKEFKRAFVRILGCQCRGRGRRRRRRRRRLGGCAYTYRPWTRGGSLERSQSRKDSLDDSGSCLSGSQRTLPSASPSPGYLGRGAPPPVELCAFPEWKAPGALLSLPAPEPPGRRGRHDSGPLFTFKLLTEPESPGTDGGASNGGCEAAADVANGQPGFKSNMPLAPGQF

[3] = biological target: T3, Alpha-1A adrenergic receptor (Homo sapiens, UniProt P35348); assay: Binding affinity towards Alpha-1A adrenergic receptor; method in brief: as §1
T3 sequence (P35348 whole entry): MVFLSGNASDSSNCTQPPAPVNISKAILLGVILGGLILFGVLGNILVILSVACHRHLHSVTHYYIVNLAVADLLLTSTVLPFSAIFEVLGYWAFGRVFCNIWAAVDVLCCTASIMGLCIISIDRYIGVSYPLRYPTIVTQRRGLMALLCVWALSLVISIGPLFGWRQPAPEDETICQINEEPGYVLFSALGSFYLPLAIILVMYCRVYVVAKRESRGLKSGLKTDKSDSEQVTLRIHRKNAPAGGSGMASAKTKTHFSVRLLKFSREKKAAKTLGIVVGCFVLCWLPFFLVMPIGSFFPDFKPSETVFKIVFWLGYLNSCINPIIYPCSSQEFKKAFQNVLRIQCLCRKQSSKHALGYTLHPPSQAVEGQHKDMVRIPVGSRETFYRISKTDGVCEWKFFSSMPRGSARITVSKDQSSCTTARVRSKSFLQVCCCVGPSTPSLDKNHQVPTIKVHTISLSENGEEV

[4] = biological target: T1, Alpha-1D adrenergic receptor; assay: Binding affinity towards Alpha-1D adrenergic receptor; method in brief: as §1
[5] = biological target: T3, Alpha-1A adrenergic receptor; assay: In vitro binding affinity at human Alpha-1A adrenergic receptor.; method in brief: as §1
[6] = biological target: Adrenergic receptor alpha-1 (Homo sapiens) (UniProt P35348+P25100+P35368); assay: Selectivity for alpha 1A-Adrenergic receptors compared to 1D-Adrenergic receptors.; format: protein assay
[7] = species: Rattus norvegicus; assay: Inhibition of [3H]inositol Phosphate formation by 100 uM norepinephrine in rat hippocampal slices.; format: functional, Hippocampus
Method in brief: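 Rat hippocampal slices equilibrated in Krebs-Henseleit buffer (pH 7.4, 95% O2/5% CO2) at 37 °C for 30 min, labeled 60 min with 0.3 µM myo-[2-3H]inositol. LiCl 7 mM added, then 100 µM norepinephrine 10 min later, test compound (1 µM) 5 min before agonist. After 60 min, stopped with chloroform/methanol; [3H]inositol monophosphate isolated by anion exchange, dpm/mg protein, ≥4 determinations.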

Work on `COc1ccccc1N1CCN(Cn2nc(-c3ccccc3)c3c(C)onc3c2=O)CC1` yielded a Ki [1] of 316 nM.

Work on `O=c1[nH]c2c([nH]c3ccccc32)c(=O)n1CCN1CCN(c2ccccc2Cl)CC1` yielded a Ki [2] of 2.57 nM, a Ki [3] of 4.68 nM and a Ki [4] of 3.63 nM.

`COc1cc2c(cc1O)CCN1Cc3c(ccc(O)c3OC)C[C@@H]21` showed a Ki [2] of 360 nM, a Ki [5] of 616 nM and a Ki [1] of 25 nM. For the same compound, the Ratio [6] was 24.6.

`CCC(C)c1ccc(N2CCN(CCn3c(=O)[nH]c4c([nH]c5ccccc54)c3=O)CC2)cc1` (configuration not stated) gave a Ki [4] of 60.3 nM.

With `Cc1nc2c3ccccc3nc-2c(O)n1CCN1CCN(c2ccc(C(C)C)cc2)CC1` the Ki [2] was 4070 nM, the Ki [3] was 3550 nM and the Ki [4] was 1700 nM.

For `COc1ccccc1N1CCN(CCn2nc(-c3ccccc3)c3c(C)onc3c2=O)CC1`, the Ki [2] was 31.1 nM, the Ki [5] was 1.4 nM and the Ki [1] was 1.5 nM. It also gave a Ratio [6] of 0.9.

Work on `O=c1[nH]c2c([nH]c3ccccc32)c(=O)n1CCN1CCN2c3ccccc3OCC2C1` (configuration not stated) yielded a Ki [2] of 7760 nM, a Ki [3] of 7940 nM and a Ki [4] of 126 nM.

In the case of `CCCCc1ccc(N2CCN(CCn3c(=O)[nH]c4c([nH]c5ccccc54)c3=O)CC2)cc1`, the Ki [4] is reported as 245 nM.

`CC(C)c1ccc(N2CCN(CCn3c(=O)[nH]c4c([nH]c5ccccc54)c3=O)CC2)cc1` was tested, and the Ki [2] was 9550 nM and the Ki [4] was 35.5 nM.

`N#CCc1ccc(N2CCN(CCn3c(=O)[nH]c4c([nH]c5ccccc54)c3=O)CC2)cc1` was tested, and the Ki [4] was 10 nM.

With `CC(C)(C)c1ccc(N2CCN(CCn3c(=O)[nH]c4c([nH]c5ccccc54)c3=O)CC2)cc1` the Activity [7] was 10390 dpm (mg of protein)-1 and the inhibition at 1 µM [3] was 8%.

With `CC(C)c1ccc(N2CCN(CCn3cnc4c5ccccc5nc-4c3O)CC2)cc1` the Ki [2] was greater than 10000 nM, the Ki [3] was greater than 10000 nM and the Ki [4] was greater than 10000 nM.

Work on `COc1ccccc1N1CCN(CCCn2c(C)nc3c4ccccc4nc-3c2O)CC1` yielded a Ki [2] of 26.9 nM, a Ki [3] of 4.9 nM and a Ki [4] of 2.57 nM.

`CCOc1ccccc1N1CCN(CCn2c(=O)[nH]c3c([nH]c4ccccc43)c2=O)CC1` was tested, and the Ki [2] was 14.5 nM, the Ki [3] was 7.24 nM and the Ki [4] was 1.58 nM.

`CCOc1ccccc1N1CCN(CCn2cnc3c4ccccc4nc-3c2O)CC1` was tested, and the Ki [2] was 61.7 nM, the Ki [3] was 9.77 nM and the Ki [4] was 6.03 nM.

With `Cc1nc2c3ccccc3nc-2c(O)n1CCN1CCN2c3ccccc3OCC2C1` (configuration not stated) the Ki [2] was greater than 10000 nM, the Ki [3] was greater than 10000 nM and the Ki [4] was greater than 10000 nM.

With `COc1ccccc1N1CCN(CCn2c(=O)[nH]c3c([nH]c4ccccc43)c2=O)CC1` the Ki [2] was 1.82 nM and the Activity [7] was 3987 dpm (mg of protein)-1.

For `CCc1nc2c3ccccc3nc-2c(O)n1CCN1CCN(c2ccccc2OC)CC1`, the Ki [2] was 245 nM, the Ki [3] was 49 nM and the Ki [4] was 6.92 nM.

Compound `CC(C)(C)c1ccc(N2CCN(CCn3cnc4c5ccccc5nc-4c3O)CC2)cc1` has a Ki [2] greater than 10000 nM, a Ki [3] greater than 10000 nM and a Ki [4] greater than 10000 nM.

Compound `C=Cc1sc2ccc(Cl)c3c2c1CN(C)CC3` has a Ratio [6] of 22.5.

`O=c1[nH]c2c([nH]c3ccccc32)c(=O)n1CCN1CCN(c2ccccc2O)CC1` showed a Ki [2] of 11.7 nM, a Ki [3] of 8.91 nM and a Ki [4] of 0.631 nM.

`C[C@H](CN1CCN(c2cc(F)c(F)cc2F)CC1)N1C(=O)CC2(CCCC2)CC1=O` showed a Ki [5] of 294 nM and a Ki [1] of 1.6 nM.

Work on `COc1ccccc1C1CCN(CCn2c(=O)[nH]c3c([nH]c4ccccc43)c2=O)CC1` yielded a Ki [2] of 2.88 nM, a Ki [3] of 1.55 nM and a Ki [4] of 0.933 nM.

For `COc1ccccc1N1CCN(CCn2c(C)nc3c4ccccc4nc-3c2O)CC1`, the Ki [2] was 20.9 nM.

With `COc1ccccc1N1CCN(CCn2cnc3c4ccccc4nc-3c2O)CC1` the Ki [2] was 13.8 nM, the Ki [3] was 1.41 nM and the Ki [4] was 0.724 nM.

`CCc1nc2c3ccccc3nc-2c(O)n1CCCN1CCN(c2ccccc2OC)CC1` gave a Ki [2] of 27.5 nM, a Ki [3] of 10.7 nM and a Ki [4] of 12.6 nM.

For `CC(C)c1ccc(N2CCN(CCn3c(=O)[nH]c4c(sc5ccccc54)c3=O)CC2)cc1`, the Ki [4] was 126 nM.

For `O=c1[nH]c2c([nH]c3ccccc32)c(=O)n1CCN1CCN(c2ccc(C3CCCCC3)cc2)CC1`, the inhibition at 1 µM [3] was 7%.

In the case of `COc1ccccc1N1CCN(CCCn2cnc3c4ccccc4nc-3c2O)CC1`, the Ki [2] is reported as 162 nM, the Ki [3] is reported as 16.6 nM and the Ki [4] is reported as 16.2 nM.

Compound `Cc1nc2c3ccccc3nc-2c(O)n1CCN1CCN(c2ccc(C(C)(C)C)cc2)CC1` has a Ki [2] of 2040 nM, a Ki [3] of 603 nM and a Ki [4] of 97.7 nM.
